Legend:
[1] = target: rabbit fast skeletal muscle myofibrils (Oryctolagus cuniculus, UniProt P02586+P02641+P02643); experiment: Fast skeletal myofibril ATPase assay; type: biochemical; settings: 14 vs 13; 25 vs bromo 14
How it was run: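 Rabbit fast skeletal muscle myofibrils; the read-out is the rate of ATP hydrolysis. The assay runs at a calcium level of 25% of that giving a maximal response in control preparations. AC40 is the test compound concentration that raises myofibril ATPase activity by 40%. Experiments were run in duplicate, and the fold potency change is taken from the AC40 values.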

Rat pharmacokinetics = settings: both, Sprague-Dawley, in vivo, iv
[2] = Microsomal turnover, human; type: in vitro ADME
Mouse pharmacokinetics = settings: in vivo, iv, 1 mg/kg
Microsomal turnover, rat = type: in vitro ADME
[3] = ALS patients taking both 25 and Riluzole; cited from earlier work
B6SJL-SOD1^G93A mouse = settings: B6SJL-SOD1G93A mice, single dose; cited from earlier work
[4] = In vivo clearance across nonclinical species vs hepatic blood flow
CYP1A2 = target: T1, CYP1A2 (Homo sapiens, UniProt P05177); experiment: Cytochrome P450 inhibition and time-dependent inhibition; type: in vitro ADME; settings: liver microsomes, probe phenacetin
T1 sequence (P05177 1-516): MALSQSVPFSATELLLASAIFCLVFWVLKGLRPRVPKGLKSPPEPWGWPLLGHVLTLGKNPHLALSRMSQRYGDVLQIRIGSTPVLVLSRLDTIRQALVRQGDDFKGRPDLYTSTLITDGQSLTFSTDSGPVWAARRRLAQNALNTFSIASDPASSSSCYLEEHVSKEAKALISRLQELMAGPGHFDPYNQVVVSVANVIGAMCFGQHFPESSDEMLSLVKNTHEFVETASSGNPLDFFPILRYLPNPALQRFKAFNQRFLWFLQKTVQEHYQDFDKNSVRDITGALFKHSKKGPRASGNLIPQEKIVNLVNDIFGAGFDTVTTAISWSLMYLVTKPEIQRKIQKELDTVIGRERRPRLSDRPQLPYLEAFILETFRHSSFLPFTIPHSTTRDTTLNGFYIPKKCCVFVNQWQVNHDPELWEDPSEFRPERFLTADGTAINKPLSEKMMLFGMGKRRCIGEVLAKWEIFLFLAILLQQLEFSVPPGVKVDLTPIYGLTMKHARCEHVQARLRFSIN

[5] = test system: PT-EAMG (passive transfer experimental autoimmune myasthenia gravis) rat model; settings: rats treated with anti-nAchRα antibody; cited from earlier work
patients with ALS = settings: Phase 3, patients with ALS; ref VITALITY-ALS, NCT02496767; cited from earlier work
[6] = test system: extensor digitorum longus (EDL) muscle; experiment: In situ EDL muscle force; type: in vivo; settings: rat, systemic infusion, submaximal stimulation rates
tibialis anterior = settings: healthy humans, nerve stimulation; cited from earlier work

Sequence of rabbit fast skeletal muscle myofibrils (P02586 2-160 limits assumed): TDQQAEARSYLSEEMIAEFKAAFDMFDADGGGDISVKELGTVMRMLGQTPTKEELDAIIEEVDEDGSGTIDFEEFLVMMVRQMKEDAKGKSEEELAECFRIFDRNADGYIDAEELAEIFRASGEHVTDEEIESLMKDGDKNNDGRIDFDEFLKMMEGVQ
Sequence of rabbit fast skeletal muscle myofibrils (P02643 2-182 limits assumed): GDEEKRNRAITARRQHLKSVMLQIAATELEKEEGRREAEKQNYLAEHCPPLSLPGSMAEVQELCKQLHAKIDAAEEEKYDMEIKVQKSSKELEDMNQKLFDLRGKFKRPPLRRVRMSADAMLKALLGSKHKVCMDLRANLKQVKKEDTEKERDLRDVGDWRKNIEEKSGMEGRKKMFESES
Sequence of rabbit fast skeletal muscle myofibrils (P02641 2-279 limits assumed): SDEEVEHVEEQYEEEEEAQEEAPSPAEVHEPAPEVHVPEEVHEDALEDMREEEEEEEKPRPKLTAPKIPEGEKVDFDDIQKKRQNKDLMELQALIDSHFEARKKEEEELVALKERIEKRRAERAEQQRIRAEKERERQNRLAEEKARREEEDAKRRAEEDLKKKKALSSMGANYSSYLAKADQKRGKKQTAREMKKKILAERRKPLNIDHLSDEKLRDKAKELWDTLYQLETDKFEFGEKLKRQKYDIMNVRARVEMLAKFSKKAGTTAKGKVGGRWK

| SMILES | fold improvement in biochemical potency over comparator [1] [fold] | clearance (Rat pharmacokinetics; 1 mg/kg) [mL/min/kg] | Re (h), ratio of extraction in microsomes [2] | clearance (Mouse pharmacokinetics) [mL/min/kg] | Re (r), ratio of extraction in microsomes (Microsomal turnover, rat) | drug-drug interaction: change of Riluzole concentrations [3] | muscle function and performance in ALS mouse model (B6SJL-SOD1^G93A mouse) | in vivo clearance as share of hepatic blood flow [4] | IC50 shift at 30 min (CYP1A2) | grip strength [5] | primary end point: change from baseline in slow vital capacity (SVC) at 24 weeks (patients with ALS) | in situ EDL muscle force [6] | in situ EDL muscle force ([6]; listed as tirasemtiv) | force produced by the tibialis anterior (tibialis anterior) | clearance (Rat pharmacokinetics) [mL/min/kg] |
| --- | --- | --- | --- | --- | --- | --- | --- | --- | --- | --- | --- | --- | --- | --- | --- |
| CCC(CC)n1c(=O)[nH]c2ncc(Br)nc21 [Compound 14] | 3 | 19 | – | – | – | – | – | – | – | – | – | – | – | – | – |
| CCC(CC)n1c(=O)[nH]c2ncc(Cl)nc21 [Compound 21] | – | 7.7 | – | – | – | – | – | – | – | – | – | – | – | – | – |
| C#Cc1cnc2nc(O)n(C(CC)CC)c2n1 [Compound 25, tirasemtiv] | 3 | 2.6 | <0.21 | 13.9 | 0.26 | approximate doubling of Riluzole concentrations | significantly increased submaximal isometric force, forelimb grip strength, grid hang time, and rotarod performance | less than 15 % of hepatic blood flow | > 3 | increased grip strength | did not meet its primary end point | rapid, dose-dependent increases in muscle force at submaximal stimulation rates | concentration-dependent improvement in muscle force production in situ | increased force produced by the tibialis anterior in a dose-, concentration-, and frequency-dependent manner | 2.6 |
